Active and inactive are the calls of the source.
Legend:
Toll-like receptor 7 = biological target: T1, Toll-like receptor 7 (Homo sapiens, UniProt Q9NYK1); assay: Agonist activity at TLR7 in human cryopreserved PBMC assessed as induction of IFNalpha production measured after 24 hrs
T1 sequence (Q9NYK1 whole entry): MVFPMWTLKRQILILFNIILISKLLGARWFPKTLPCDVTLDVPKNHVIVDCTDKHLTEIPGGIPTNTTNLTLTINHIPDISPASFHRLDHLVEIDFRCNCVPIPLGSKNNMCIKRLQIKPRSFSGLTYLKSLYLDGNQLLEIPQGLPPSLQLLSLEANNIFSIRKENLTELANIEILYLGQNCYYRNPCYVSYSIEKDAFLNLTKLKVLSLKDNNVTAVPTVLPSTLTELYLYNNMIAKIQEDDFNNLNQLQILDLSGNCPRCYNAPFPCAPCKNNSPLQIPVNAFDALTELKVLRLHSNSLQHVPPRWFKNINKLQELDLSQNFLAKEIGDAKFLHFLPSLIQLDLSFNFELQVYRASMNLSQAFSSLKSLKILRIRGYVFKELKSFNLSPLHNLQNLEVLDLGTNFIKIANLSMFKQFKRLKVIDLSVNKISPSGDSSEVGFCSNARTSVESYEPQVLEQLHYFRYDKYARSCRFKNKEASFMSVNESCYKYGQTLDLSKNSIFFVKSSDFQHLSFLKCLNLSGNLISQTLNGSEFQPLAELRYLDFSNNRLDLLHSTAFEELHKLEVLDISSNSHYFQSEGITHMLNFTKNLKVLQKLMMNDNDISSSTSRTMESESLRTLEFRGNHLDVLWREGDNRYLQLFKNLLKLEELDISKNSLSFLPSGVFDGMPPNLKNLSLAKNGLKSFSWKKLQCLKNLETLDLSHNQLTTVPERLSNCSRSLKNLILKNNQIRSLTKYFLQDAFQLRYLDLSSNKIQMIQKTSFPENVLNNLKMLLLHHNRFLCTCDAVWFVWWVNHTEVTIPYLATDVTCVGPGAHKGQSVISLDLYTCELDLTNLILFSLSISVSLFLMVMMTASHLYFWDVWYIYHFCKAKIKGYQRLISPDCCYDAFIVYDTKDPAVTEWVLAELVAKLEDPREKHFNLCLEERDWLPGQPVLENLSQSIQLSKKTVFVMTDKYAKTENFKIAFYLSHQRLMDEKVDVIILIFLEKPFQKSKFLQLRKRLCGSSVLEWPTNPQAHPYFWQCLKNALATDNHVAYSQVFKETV
In short: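 Cryopreserved healthy-donor human PBMC, recovered 2 h at 37°C/5% CO2, then 100k cells/well in RPMI/10% FBS exposed 24 h at 37°C to a 10-point half-log dilution series (0.5% final DMSO). Supernatant IFNα-2a quantified by MSD electrochemiluminescence immunoassay. For the ratio, divided by the IL-12p40 EC50 from the same PBMC screen.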

[1] = Clearance in cynomolgus monkey hepatic microsomes at 2 uM measured up to 60 mins in presence of NADPH generating system by LC-MS/MS analysis; assay type: ADME, Macaca fascicularis, Microsome; conditions: liver microsomes
[2] = Apparent permeability across apical to basolateral side in human Caco2 cells measured after 1 to 2 hrs by LC-MS/MS analysis; conditions: Caco-2
[3] = Selectivity index, ratio of CC50 for human MT4 cells to EC50 for TLR8 in human cryopreserved PBMC assessed as induction of IL-12p40 production
[4] = Drug absorption in cynomolgus monkey at 3 mg/kg, po administered via gavage by HPLC-MS analysis; assay type: ADME, organism-based, Macaca fascicularis; conditions: in vivo, read-out: Drug absorption
In short: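 Oral dosing in 2% ethanol/40% PEG 300/58% 0.01N HCl: Sprague Dawley rats 5 mg/kg, beagle dogs 0.5 mg/kg, cynomolgus monkeys 3 mg/kg.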

[5] = biological target: Nucleotide-binding oligomerization domain-containing protein 2 (Homo sapiens) (UniProt Q9HC29); assay: Agonist activity at human NOD2 expressed in HEK293 cells assessed as increase in NF-kappaB activation up to 10 uM incubated for 24 hrs by quanti-blue SEAP reporter gene assay; assay type: cell-based; conditions: dose microM <=10, time 24.0 hrs
In short: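 HEK293 cells stably expressing individual human TLRs or other innate immune receptors, used as reporter gene assays. Minimum effective concentration defined as the level giving a 3-fold rise over background.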

[6] = Volume of distribution at steady state in Sprague-Dawley rat at 1 mg/kg, iv administered as 30 mins infusion by HPLC-MS analysis; assay type: ADME, organism-based; conditions: in vivo, read-out: Vdss
In short: (§1)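 30-min intravenous infusion: Sprague Dawley rats 1 mg/kg, beagle dogs 0.25 mg/kg, cynomolgus monkeys 0.1 mg/kg; n = 3 per species, reported as mean ± SD.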

[7] = Immunomodulatory activity in human primary hepatocytes infected with HBV assessed as stimulation of CD8+T cell response to virus by measuring decrease in HBsAg production treated with media from PBMC stimulated with 10 nM compound for 10 days relative to control; assay type: functional; set-up: scale not given: the % may be the effect or the level left; conditions: time 10 day
[8] = Volume of distribution at steady state in Beagle dog at 0.25 mg/kg, iv administered as 30 mins infusion by HPLC-MS analysis; assay type: ADME, organism-based, Canis lupus familiaris; conditions: in vivo, read-out: Vdss; in short: as §1

Nucleotide-binding oligomerization domain-containing protein 2 (Homo sapiens), sequence (Q9HC29 whole entry, the tested form may be a part): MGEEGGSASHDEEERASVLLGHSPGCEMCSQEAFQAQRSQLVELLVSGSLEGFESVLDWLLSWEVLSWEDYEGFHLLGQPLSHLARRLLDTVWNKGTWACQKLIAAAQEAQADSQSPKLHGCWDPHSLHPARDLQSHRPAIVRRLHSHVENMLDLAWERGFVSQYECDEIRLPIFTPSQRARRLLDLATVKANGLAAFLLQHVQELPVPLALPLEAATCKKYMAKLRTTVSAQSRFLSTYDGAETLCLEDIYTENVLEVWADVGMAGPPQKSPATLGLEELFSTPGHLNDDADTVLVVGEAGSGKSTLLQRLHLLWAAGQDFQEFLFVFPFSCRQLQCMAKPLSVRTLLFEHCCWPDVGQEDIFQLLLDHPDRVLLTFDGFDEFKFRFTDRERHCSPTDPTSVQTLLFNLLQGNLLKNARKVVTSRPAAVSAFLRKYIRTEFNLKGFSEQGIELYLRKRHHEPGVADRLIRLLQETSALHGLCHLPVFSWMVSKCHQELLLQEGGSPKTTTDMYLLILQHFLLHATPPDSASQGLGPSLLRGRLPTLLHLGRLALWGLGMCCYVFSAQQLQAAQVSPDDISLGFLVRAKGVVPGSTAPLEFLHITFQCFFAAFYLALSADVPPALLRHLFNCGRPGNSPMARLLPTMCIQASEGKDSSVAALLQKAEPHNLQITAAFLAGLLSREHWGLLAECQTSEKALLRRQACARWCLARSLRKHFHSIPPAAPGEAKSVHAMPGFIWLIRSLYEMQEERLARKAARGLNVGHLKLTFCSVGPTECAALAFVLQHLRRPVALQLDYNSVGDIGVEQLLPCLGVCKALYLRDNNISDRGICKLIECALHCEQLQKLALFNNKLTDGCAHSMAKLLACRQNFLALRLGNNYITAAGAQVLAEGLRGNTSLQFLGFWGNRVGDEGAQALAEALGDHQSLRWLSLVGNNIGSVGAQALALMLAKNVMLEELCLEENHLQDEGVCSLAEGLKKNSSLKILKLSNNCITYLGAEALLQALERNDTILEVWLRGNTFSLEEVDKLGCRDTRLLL

CCCC[C@](C)(CO)Nc1nc(N)nc2cc(F)cnc12 [SELGANTOLIMOD]
EC50 (Toll-like receptor 7): > 50 µM | CLhep predicted at 2 µM [1]: 25 mL/min/kg | Papp A→B [2]: 7.9 ×10⁻⁶ cm/s | Ratio CC50/EC50 [3]: 77 | Fa [4]: 100% | Activity [5]: inactive | Vd [6]: 1.1 L/kg | Activity [7]: >50% | Vd [8]: 1.01 L/kg

Source: ChEMBL document CHEMBL4725242, “Discovery of GS-9688 (Selgantolimod) as a Potent and Selective Oral Toll-Like Receptor 8 Agonist for the Treatment of Chronic Hepatitis B” (J Med Chem, 2020)
